MC4R antag cAMP: human MC4R antagonism in cAMP assay; MC4R-expressing cells, MTII-stimulated cAMP, LANCE TR-FRET; inhibition, % at 6.5 µM; 360,000 tested, 0.48% active; AID 540295;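 active = inhibition above its plate's cutoff, the mean of tested wells on that plate plus 3 SD, cut at about 29% in these data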;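 also: 0% = Melanotan II alone and 100% = Melanotan II plus saturating MCL0020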
Target sequence (P32245 whole entry, looked up): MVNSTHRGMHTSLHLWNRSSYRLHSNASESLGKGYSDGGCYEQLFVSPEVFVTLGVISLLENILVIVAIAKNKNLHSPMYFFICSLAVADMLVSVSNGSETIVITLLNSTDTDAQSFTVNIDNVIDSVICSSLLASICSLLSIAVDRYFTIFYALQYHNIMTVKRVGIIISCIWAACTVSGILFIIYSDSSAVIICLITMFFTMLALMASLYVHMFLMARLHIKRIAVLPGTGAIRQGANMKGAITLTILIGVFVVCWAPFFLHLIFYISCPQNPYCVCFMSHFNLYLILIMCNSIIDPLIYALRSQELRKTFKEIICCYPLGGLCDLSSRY
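System: U2OS cells stably expressing human melanocortin 4 receptor (MC4R). Reagent: Melanotan II challenge after compound preincubation. Doses: 6.5 µM. Times: 30-min compound, 1-h challenge, 1-h detection, room temperature. Measured by: TR-FRET with Eu-cAMP and labeled anti-cAMP, 671 nm. Replicates: singlicate.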
aDG glyco up: increases alpha dystroglycan glycosylation. Pro5-aDG cells, alpha-DG glycosylation AlphaScreen (IIH6); 0% Pro5, 100% B10-LARGE cell signal. activation, % at 10 µM. 360,000 tested, 0.22% active;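 active = activation of at least 8% versus controls, or a plate z-score of at least 8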;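 also: Pro5 are CHO cells carrying HIG-tagged alpha-DG that lacks glycosylation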
H9c2 TAG inh: triacylglycerol accumulation inhibition; H9c2 cells, Nile Red lipid (TAG) fluorescence; cells loaded with 200 µM oleic acid; inhibition, % at 12.5 µM; 230,000 tested, 0.66% active; AID 651582;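 active = pattern-corrected inhibition of lipid staining of at least 50% with the nuclear-stain viability signal not falling by more than 50%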;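 also: 0% = DMSO wells and 100% = triacsin C control wells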
NTR1 agonist: activates human neurotensin receptor 1; P30989; NTR1-U2OS beta-arrestin-GFP spot imaging, agonist mode; activation, % at 20 µM; 330,000 tested, 0.17% active;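 active = activation at or above 40% of the spot to cytoplasm intensity ratio, with at least 20 cells analyzed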;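 also: 0% = DMSO without peptide and 100% = 100 nM NTR1 peptide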
MC4R barr agon: agonists of human melanocortin 4 receptor (MC4R) beta-arrestin; P32245; U2OS MC4R beta-arrestin complementation, luminescence; percent of melanotan II response, DMSO zero; activation, % at 8.9 µM; 360,000 tested, 0.98% active; AID 540308;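 active = activation above a per-plate cutoff, the mean activation of sample wells on that plate plus 3 SD, cut at about 8% in these data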
Tb MetRS inh: blocks T. brucei methionyl-tRNA synthetase activity. AID 624268. inhibition, % at 11.9 µM. 360,000 tested, 0.4% active. purified T. brucei MetRS, ATP depletion, Kinase-Glo luminescence;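 active = inhibition above a per-plate cutoff of the control wells' mean inhibition plus 3 SD, cut at about 5.5% in these data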;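 also: 0% = DMSO wells median and 100% = median of wells with control inhibitor compound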
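Test system – parasite MetRS enzyme · Reagent – substrates ATP, L-methionine and bulk Escherichia coli tRNA · Doses – 11.9 µM compound single dose, 0.9% DMSO · Times – 15 min enzyme-compound preincubation, 2 h reaction, 10 min detection, 25 °C · Signal – Kinase-Glo luminescence, ATP depletion format · Controls – DMSO-only wells as low control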
TAG conf: triacylglycerol accumulation inhibition, confirmation | shares compounds with H9c2 TAG inh | H9c2 lipid accumulation, Nile Red fluorescence; cells loaded with 200 µM oleic acid | inhibition, % at 12.5 µM | 990 tested, 71% active;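 active = mean inhibition across replicates of 40% or more; inactive = mean inhibition below 40%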;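 also: plate controls were DMSO only wells for no effect and Triacsin C treated wells for full effect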
* marks the source's active call; other numbers are inactive results; nt = no result shown; ! = not confirmed by another sample. Hits are enriched below; roughly 2.4% of the tested compounds scored in any of these assays.

SMILES	MC4R antag cAMP	aDG glyco up	H9c2 TAG inh	NTR1 agonist	MC4R barr agon	Tb MetRS inh	TAG conf
C=CC[C@@H](CC(=O)N(CCO)Cc1ccccc1)C(=O)N[C@H](COC(=O)[C@@H](CC=C)CC(=O)OC(C)(C)C)C(C)(C)C	11	0	73*	1	2	0	81*
O=C1NC[C@H](CCCCN2C[C@H](Cc3ccc(O)cc3)N(CCC3CCCCC3)C(=O)C2=O)N(CCC2CCCCC2)C1=O	nt	0	nt	nt	nt	-1	nt
COc1cccc(CN2CC(O)=C(c3nc(-c4ccc(Cl)cc4)cs3)C2=N)c1	2	0	nt	1	2	0	nt
Cc1cc(=O)oc2cc(NC(=O)c3cccc(Br)c3)ccc12	14	0	69*	1	0	0	52*
CC(C)CCN1C(=O)c2ccccc2C1c1nnnn1-c1ccc2c(c1)OCCO2 (configuration not stated)	nt	0	nt	nt	nt	-1	nt
COC(=O)[C@]1(CC(C)C)N[C@H](c2ccc(-c3ccc(OC)cc3)cc2)[C@@H]2C(=O)N(C)C(=O)[C@@H]21	-1	0	54*	0	2	0	36
Cc1ccc(-c2nn3c(C)nnc3c3ccccc23)cc1S(=O)(=O)NC(C)c1ccccc1 (configuration not stated)	-39	-1	50*	10	0	0	53*
CCOc1ccc(NC(=O)Cn2nnc(-c3ccccc3NC(=O)C3CC3)n2)cc1	12	0	72*	-2	0	0	40
CCc1nc2c(OCc3ccc(C(F)(F)F)cc3)cccn2c1N(C)C(=O)C1CC1	-2	1	5	nt	-2	0	nt
CC(C)c1ccc(Nc2ncc3c(n2)CCN(C(=O)Nc2ccc(F)c(Cl)c2)C3)cc1	15	1	87*	nt	-3	0	88*
Nc1c(Cl)cc(-c2csc(N3CCCC3c3nc4cc(Cl)c(Cl)cc4n3CCCO)n2)cc1Cl (configuration not stated)	2	1	71*	11	-1	0	79*
C=CC[C@@H](CC(=O)N(CCO)Cc1ccccc1)C(=O)N[C@H](COC(=O)[C@@H](CC=C)Cc1ccc(F)cc1)C(C)(C)C	2	0	85*	6	0	0	89*
Cc1ccc(S(=O)(=O)N2C[C@H]3[C@H]4C(=O)N(c5ccccc5)C(=O)[C@H]4C[C@H](OC(=O)NCc4ccccc4F)[C@@]3(O)C2)cc1	8	0	5	nt	3	0	nt
Nn1cc(-c2ccccc2)nc1SCC(=O)NCCc1ccccc1	1	0	-10	1	-4	-1	nt
CCCCc1ccc(N=N/C(C(=O)Nc2cc(OC)c(NC(C)=O)cc2OC)=C(/C)O)cc1	16	-1	55*	1	3	0	68*
CCCCCC(/C=N/Nc1ccc(S(=O)(=O)N2CCOCC2)cc1[N+](=O)[O-])=C\c1ccccc1	-1	0	59*	3	0	-1	63*
CCOc1ccc(OCc2ccc(C(=O)N3N=C(C(F)F)CC3(O)C(F)F)o2)cc1 (configuration not stated)	3	0	nt	0	8	-2	nt
O=C1c2cccc([N+](=O)[O-])c2C(=O)N1c1cccnc1	19	0	nt	-1	0	0	nt
O=C(N/N=C/c1cn(-c2ccccc2)nc1-c1cc2ccccc2o1)c1c[nH]c2ccccc12	-6	0	59*	3	-3	-2	60*
O=C(NCc1ccccc1Cl)c1ccc2nc([C@@H]3O[C@H](CO)[C@H](O)[C@H](O)[C@H]3O)[nH]c2c1	10	0	-7	nt	-1	0	nt
Nc1c(Cl)cc(-c2csc(N3CCCC3c3nc4cc(Cl)c(N5CCCCC5)cc4n3CCOCCO)n2)cc1Cl (configuration not stated)	8	0	75*	5	2	0	81*
Cc1cc2c(cc1C)CSC(c1ccccc1OC(=O)C(C)C)SC2	10	0	52*	12	8	0	24
Cc1n(CC(=O)c2ccc(F)cc2)c2ccccc2[n+]1C	4	0	nt	3	1	-1	nt
CCN(CC)c1ccc(/C=C2\CCC(/C=C(/C#N)C(=O)Nc3ccccc3F)=C2N2CCOCC2)cc1	-4	0	91*	nt	-1	0	65*
Cc1cccc2cc(C#N)c(SCC(=O)NNC(=O)Cc3ccccc3)nc12	10	0	71*	3	1	-1	98*
SMILES	MC4R antag cAMP	aDG glyco up	H9c2 TAG inh	NTR1 agonist	MC4R barr agon	Tb MetRS inh	TAG conf
CC(=O)Nc1ccc(SC[C@H](CC(C)C)N2CCN(CC(C)C)CCC2=O)cc1	1	0	67*	1	-1	-1	1
CCOCCC(=O)Nc1ccc2c(c1)c(=O)n(C)n2C/C=C/c1ccccc1	-19	0	53*	nt	-2	0	49*
CC1=C(C(=O)N(C(C)C)C(C)C)CC(CC(=O)NC(c2ccccc2)c2ccccc2)C(=O)N1CCC1=CCCCC1 (configuration not stated)	nt	0	nt	nt	nt	0	nt
C[C@@H]1CCCCO[C@H](CN(C)C(=O)Nc2ccc3c(c2)OCO3)[C@@H](C)CN([C@H](C)CO)C(=O)c2cc(NS(=O)(=O)c3ccc(F)cc3)ccc2O1	3	0	1	nt	2	-1	nt
O=S1(=O)CC(N2CCCCC2)CN1Cc1ccc(F)cc1 (configuration not stated)	nt	0	nt	nt	nt	0	nt
CCC(C)(C)NC(=O)C(c1ccc(OC)cc1)N(Cc1ccco1)C(=O)CCC(=O)Nc1cc(C)on1 (configuration not stated)	10	0	70*	0	-2	0	57*
O=C1NC[C@@H](CCCCN2CCN(CCc3ccccc3)C(=O)C2=O)N(CC2CCCCC2)C1=O	nt	0	nt	nt	nt	0	nt
CC1(C)N=C(N)N=C(N)N1c1ccc(CCCCc2ccccc2)cc1	7	0	-37	nt	1	0	nt
COc1cccc(C(C)(O)c2nc(-c3cccc(C(C)C)c3)cs2)c1 (configuration not stated)	4	0	-14	nt	0	0	nt
O=c1cc(-c2cccc(Cl)c2)oc2cccc(O)c12	2	0	92*	-1	0	0	1
Cc1ccc(NC(=O)CSc2nnnn2-c2ccc3c(c2)OCO3)cc1C	8	0	57*	-1	8	-1	-15
O=C(Nc1ccc([N+](=O)[O-])cc1)C(c1ccccc1)c1ccccc1	15	1	-41	nt	5	0	nt
CC1CC(C)CN(CC(=O)c2cccs2)C1 (configuration not stated)	7	0	59*	1	2	0	6
Cc1ccccc1CN1C(=O)CSCC1(C)C(=O)Nc1ccc2c(c1)OCCO2 (configuration not stated)	nt	0	nt	nt	nt	0	nt
CN(C)S(=O)(=O)c1ccc(C(=O)NCc2cccs2)cc1	3	0	nt	-2	-3	0	nt

Screening data as filed in PubChem.
